This is an account of results in PubChem BioAssay.

Assay [1] is described as follows: reduced viability of SK-BR-3 breast cancer cells – cell-based, 24 h, human, pilot screen (AID 572;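 active means viability at or below 10% of carrier control in both of two separate runs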;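 further: compound exposure lasted between 18 and 24 h rather than exactly 24 h; 100% = carrier-treated control wells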). The following applies: SK-BR-3 viability, CellTiter-Glo luminescence, at 10 µM, stronger effect = lower value. On the technique in general: Cellular ATP, detected with luciferase, serves as a proxy for viable cell number.
A short description of assay [2]: HUVEC growth inhibition – cell-based, human, primary screen (AID 575).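 Further: 100% = median of untreated cell wells with 0.1% DMSO on each plate.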 The settings on record: HUVEC proliferation, CellTiter-Glo luminescence, 72 h; at 10 µM; stronger effect = lower value. The method, boiled down: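 Test system: primary human umbilical vein endothelial cells; medium: endothelial basal medium with 2% FBS plus growth supplements; dosing: 10 µM compound only; times: 72 h treatment at 37 °C; signal: CTG luminescence; read-out: % viability relative to median vehicle-well signal on each plate; control set: vehicle and MePR control wells; plate: 384-well, collagen-coated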

The nature of assay [3]: H69AR cell proliferation blockers – human, duplicate replicates, primary screen (AID 580;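 active means viability at or under a set limit in both replicates, limit being median viability minus 3 SD, cut at about 48% in these data, passing the limit was not always enough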;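 further: 100% = mean luminescence of untreated wells and 0% = no signal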). The following applies: H69AR lung tumor cells viability, ATP luminescence, 72 h; at 10 µM; stronger effect = lower value.
The nature of assay [4]: MRP1 drug-resistance reversers in H69AR cells – cell-based, doxorubicin co-treatment, pilot screen (AID 601;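 active means viability loss from added drug above about 55%, and viability with drug at most 40%, in both replicates, limit read from the data, passing the limit was not always enough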). The following applies: CellTiter-Glo, 72 h, at 10 µM; for differential viability (reversal): stronger effect = higher value.
The nature of assay [5]: yeast transport mutant growth inhibition pilot in 384-well plates, post-Golgi transport modulator project (AID 636; in the data active means inhibition above about 31%). The following applies: absorbance 615 nm, about 18 h, stronger effect = higher value.
Assay [6] in a line: growth suppression of yeast trafficking mutant, preliminary HTS, modulators of trafficking downstream of Golgi apparatus project, 1536-format plate, OD 615 nm (AID 637; in the data active means inhibition above about 30%). The settings on record: yeast transport mutant growth, absorbance 615 nm, 18 h; stronger effect = higher value.
Where [7] appears, read: H69AR cells + 2 uM doxorubicin, measured here: viability with 2 uM doxorubicin, stronger effect = lower value.
Setting [8] is: H69AR cells, compound alone cytotoxicity.

Active and inactive are the calls of the source.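 How the source made its calls, unless noted: active means viability at or below 30% in both replicate assays; inconclusive means viability at or below 30% in just one of the two assays; inactive means the rest.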

For `O=C(C1=C(O)C(=O)N(c2ncccn2)C1c1cccc(Cl)c1)c1ccco1` (configuration not stated), the viability (commonly a read-out of living cells in per cent, often relative to untreated cells) was 119% (inactive) in assay [1]; 93% (inactive) in assay [2]; 89.2% (inactive) in assay [3]; 92.4% in assay [4] (setting [7]); 89.2% in assay [4] (setting [8]). Besides, the differential viability (reversal) in assay [4] (H69AR cells + 2 uM doxorubicin) was -3.12% (inactive). For the same molecule, the inhibition (commonly the relative decrease from the control value, in per cent) in assay [5] was 2.33% (inactive); in assay [6], 1.29% (inactive).
Take `CCCC(=O)Nc1ccc(C(=O)O)cc1NC(=O)CCC`: the viability in assay [1] is 77% (inactive); in assay [2], 97.3% (inactive); in assay [3] it was 96.3% (inactive); in assay [4] (setting [7]), 119%; in assay [4] (setting [8]), 96.3%. The differential viability (reversal) in assay [4] (H69AR cells + 2 uM doxorubicin) was -23% (inactive). Further, the inhibition in assay [5] is -3.56% (inactive); in assay [6], 1.45% (inactive).
For the molecule `COCCCN1C(=O)C(=O)/C(=C(/O)c2ccc(OC)cc2)C1c1ccc(O)c(OC)c1` (configuration not stated), the viability is 104% (inactive) in assay [1]; 109% (inactive) in assay [2]; 103% (inactive) in assay [3]; 96.9% in assay [4] (setting [7]); 103% in assay [4] (setting [8]). Further, the differential viability (reversal) in assay [4] (H69AR cells + 2 uM doxorubicin) is 6.55% (inactive). Further, the inhibition was -2.53% (inactive) in assay [5] and -1.45% (inactive) in assay [6].
With `CCCN1Cc2cccc(C(=O)NC3CCCC3)c2C1=O`, the viability in assay [1] was 111% (inactive); in assay [2], 91.5% (inactive); in assay [3] it was 87.9% (inactive); in assay [4] (setting [7]), 82.8%; in assay [4] (setting [8]), 87.9%. Also, the differential viability (reversal) in assay [4] (H69AR cells + 2 uM doxorubicin) is 5.09% (inactive). Moreover, the figures for the inhibition in assay [5] and in assay [6] were -7.47% (inactive) and 6.36% (inactive), respectively.
As for `C1=C(CCNc2ncnc3c2cnn3-c2ccccc2)CCCC1`, the viability in assay [1] was 98% (inactive); in assay [2], 116% (inactive); in assay [3] it was 88.7% (inactive); in assay [4] (setting [7]) it was 82.3%; in assay [4] (setting [8]) it was 88.7%. Moreover, the differential viability (reversal) in assay [4] (H69AR cells + 2 uM doxorubicin) was 6.36% (inactive). Moreover, the inhibition is -4.13% (inactive) in assay [5] and 0.91% (inactive) in assay [6].
As to `CC1CCCc2sc3nc(NCc4ccco4)n4ncnc4c3c21` (configuration not stated), the viability in assay [1] is 104% (inactive); in assay [2], 79.2% (inactive); in assay [3], 83.3% (inactive); in assay [4] (setting [7]), 85%; in assay [4] (setting [8]) it was 83.3%. Besides, the differential viability (reversal) in assay [4] (H69AR cells + 2 uM doxorubicin) is -1.71% (inactive). The inhibition in assay [5] is -3.97% (inactive); in assay [6], 20.3% (inactive).
For the molecule `N#CC1=C(N)Oc2c(ccc3cccnc23)C1c1cccnc1` (configuration not stated), the viability was 111% (inactive) in assay [1]; 60% (inactive) in assay [2]; 15.1% (active) in assay [3]; 26% in assay [4] (setting [7]); 15.1% in assay [4] (setting [8]). In addition, in assay [4] (H69AR cells + 2 uM doxorubicin), the differential viability (reversal) was -10.9% (inactive). For the same molecule, the inhibition in assay [5] was -7.53% (inactive); in assay [6] it was 5% (inactive).
As to `N#Cc1cnc(SCCc2ccccc2)nc1N`, the viability in assay [1] is 78% (inactive); in assay [2], 102% (inactive); in assay [3] it was 97.8% (inactive); in assay [4] (setting [7]), 91.2%; in assay [4] (setting [8]), 97.8%. Moreover, the differential viability (reversal) in assay [4] (H69AR cells + 2 uM doxorubicin) was 6.68% (inactive). Further, the inhibition is -5.14% (inactive) in assay [5] and 0% (inactive) in assay [6].
Take `CCNC(=O)CC1C(=O)N(c2ccccc2)C(=O)N1CCC(C)C` (configuration not stated): the viability was 117% (inactive) in assay [1]; 95.9% (inactive) in assay [2]; 93.5% (inactive) in assay [3]; 79.6% in assay [4] (setting [7]); 93.5% in assay [4] (setting [8]). Also, in assay [4] (H69AR cells + 2 uM doxorubicin), the differential viability (reversal) was 13.9% (inactive). Besides, the inhibition is -0.78% (inactive) in assay [5] and -0.82% (inactive) in assay [6].
On to `CC(=O)c1ccc(NC(=O)CCc2c(C)nc3ncnn3c2C)cc1`, for which the viability in assay [1] was 100% (inactive); in assay [2], 87.5% (inactive); in assay [3], 93.1% (inactive); in assay [4] (setting [7]), 87.1%; in assay [4] (setting [8]), 93.1%. In addition, the differential viability (reversal) in assay [4] (H69AR cells + 2 uM doxorubicin) is 6.04% (inactive). The inhibition in assay [5] was -1.3% (inactive); in assay [6], -5.08% (inactive).
Regarding `O=S(=O)(c1ccc(N2CCN(c3ccc(F)cc3)CC2)cc1)N1CCCC1`, the viability is 111% (inactive) in assay [1]; 77.2% (inactive) in assay [2]; 75.7% (inactive) in assay [3]; 80.6% in assay [4] (setting [7]); 75.7% in assay [4] (setting [8]). In addition, in assay [4] (H69AR cells + 2 uM doxorubicin), the differential viability (reversal) is -4.83% (inactive). Moreover, the inhibition is -0.91% (inactive) in assay [5] and 15.4% (inactive) in assay [6].
Take `CCN(CC)S(=O)(=O)c1ccc(F)c(C(=O)NCCC(C)C)c1`: the viability in assay [1] was 82% (inactive); in assay [2], 95% (inactive); in assay [3] it was 90.9% (inactive); in assay [4] (setting [7]) it was 84.4%; in assay [4] (setting [8]) it was 90.9%. In assay [4] (H69AR cells + 2 uM doxorubicin), the differential viability (reversal) was 6.46% (inactive). The inhibition is -0.54% (inactive) in assay [5] and -2.73% (inactive) in assay [6].
Regarding `CC(C)(C)C1=Nn2c(nnc2-c2n[nH]c3c2CCC3)SC1`, the viability in assay [1] was 87% (inactive); in assay [2] it was 97.3% (inactive); in assay [3], 85.9% (inactive); in assay [4] (setting [7]), 90.6%; in assay [4] (setting [8]) it was 85.9%. For the same molecule, in assay [4] (H69AR cells + 2 uM doxorubicin), the differential viability (reversal) was -4.71% (inactive). Besides, the inhibition is -7.26% (inactive) in assay [5] and 4.68% (inactive) in assay [6].
Regarding `CC(C(=O)O)c1ccc(-c2ccccc2)c(F)c1` (configuration not stated), the viability in assay [1] was 94% (inactive); in assay [2], 81.7% (inactive); in assay [3], 90.2% (inactive); in assay [4] (setting [7]), 91.8%; in assay [4] (setting [8]), 90.2%. In addition, the differential viability (reversal) in assay [4] (H69AR cells + 2 uM doxorubicin) was -1.62% (inactive). For the same molecule, the inhibition in assay [5] is -1.82% (inactive); in assay [6] it was -1.5% (inactive).
On to `Cc1ccc(Cn2nnnc2CN2CCC(O)(c3ccccc3F)CC2)cc1`, for which the viability in assay [1] was 62% (inactive); in assay [2], 92.6% (inactive); in assay [3] it was 83.1% (inactive); in assay [4] (setting [7]), 85.4%; in assay [4] (setting [8]) it was 83.1%. The differential viability (reversal) in assay [4] (H69AR cells + 2 uM doxorubicin) is -2.32% (inactive). Besides, the values for the inhibition in assay [5] and in assay [6] were -8.36% (inactive) and -0.65% (inactive), respectively.
On to `COc1ccc(NC(=O)CCc2ccccc2)cc1NC(=O)c1ccco1`, for which the viability is 64% (inactive) in assay [1]; 58.4% (inactive) in assay [2]; 56.6% (inactive) in assay [3]; 77.2% in assay [4] (setting [7]); 56.6% in assay [4] (setting [8]). Moreover, the differential viability (reversal) in assay [4] (H69AR cells + 2 uM doxorubicin) was -20.6% (inactive). Besides, the inhibition is -7.12% (inactive) in assay [5] and 9.68% (inactive) in assay [6].
As to `CCOC(=O)c1c(C)[nH]c(C)c1C(=O)COC(=O)CNC(=O)c1ccc(OCC)cc1`, the viability in assay [1] is 96% (inactive); in assay [2], 77.9% (inactive); in assay [3], 88.3% (inactive); in assay [4] (setting [7]) it was 84.2%; in assay [4] (setting [8]), 88.3%. The differential viability (reversal) in assay [4] (H69AR cells + 2 uM doxorubicin) is 4.05% (inactive). The figures for the inhibition in assay [5] and in assay [6] were -2.34% (inactive) and -0.66% (inactive), respectively.
In the case of `CCOc1ccc(-c2cn(S(=O)(=O)c3cccc4nsnc34)nc2N)cc1`, the viability was 117% (inactive) in assay [1]; 94.8% (inactive) in assay [2]; 84.8% (inactive) in assay [3]; 81.6% in assay [4] (setting [7]); 84.8% in assay [4] (setting [8]). In assay [4] (H69AR cells + 2 uM doxorubicin), the differential viability (reversal) is 3.21% (inactive). For the same molecule, the inhibition was 34.9% (active) in assay [5] and 31% (active) in assay [6].
As for `CCOc1ccc(NS(=O)(=O)c2ccc(OCC(=O)N3CCCC3)cc2)cc1`, the viability is 92% (inactive) in assay [1]; 102% (inactive) in assay [2]; 88.7% (inactive) in assay [3]; 85.2% in assay [4] (setting [7]); 88.7% in assay [4] (setting [8]). Further, in assay [4] (H69AR cells + 2 uM doxorubicin), the differential viability (reversal) was 3.44% (inactive). Moreover, the values for the inhibition in assay [5] and in assay [6] were 1.51% (inactive) and -4.84% (inactive), respectively.
